The nature of assay [1]: Cytotoxicity against human Hc cells assessed as cell viability by tryptan blue staining method. In kind it is cell-based. The method in brief:
(§1)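 Human normal cell lines were treated with compound: Fb (skin), Hc (liver), MPC-5 (lung) and IE (colon). Viability was assessed by Trypan blue staining, and EC50 is reported in µM.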

A short description of assay [2]: Cytotoxicity against human MPC5 cells assessed as cell viability by tryptan blue staining method. In kind it is cell-based. Particulars: MPC-5. The method in brief:
as §1

In the next assay the test system is PC-3. The experiment in a line: Cytotoxicity against human PC3 cells assessed as cell viability by tryptan blue staining method. The class given is functional, cell-based. The method in brief:
(§2)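 Human cancer lines PC-3 (prostate), A549 (lung) and MCF-7 (breast) were treated with compound. Viability was assessed by Trypan blue staining, and EC50 is reported in µM.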

Assay [3] in a line: Cytotoxicity against human IE cells assessed as cell viability by tryptan blue staining method. The class given is cell-based. The method in brief: as §1
A further assay concerns MCF7. The experiment in a line: Cytotoxicity against human MCF7 cells assessed as cell viability by tryptan blue staining method. The class given is functional, cell-based. In outline:
as §2

The subject of another assay is A549. Briefly: Cytotoxicity against human A549 cells assessed as cell viability by tryptan blue staining method. The class given is functional, cell-based. The method in brief:
as §2

Assay [4] in a line: Cytotoxicity against human Fb cells assessed as cell viability by tryptan blue staining method. In kind it is cell-based. In outline: as §1
The test system of assay [5] is Human gammaherpesvirus 4. Briefly: Inhibition of TPA-induced EBV-EA activation in Raji cells. In kind it is functional, organism-based. As to conditions: human gammaherpesvirus 4, Raji. The method in brief:
(§3)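 TPA-induced EBV-EA activation in Raji cells, with TPA at 32 pmol and test agent at 1000, 500, 100 and 10 mol ratio/TPA. EA-positive cells are expressed relative to the positive control (TPA alone, 100%). An IC50 in µM is derived from the dose series. Curcumin served as the positive control substance.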

For assay [6], the system named is Human gammaherpesvirus 4. The experiment in a line: Inhibition of TPA-induced EBV-EA activation in Raji cells at 100 mol ratio/TPA relative to control. In kind it is functional. The method in brief: as §3
The test system of assay [7] is Raji. The experiment in a line: Cell viability in Raji cells at 10 mol ratio/TPA by tryptan blue staining relative to control. The class given is functional, Homo sapiens. In outline:
(§4)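 Raji cells co-treated with test agent and 32 pmol TPA in the EBV-EA activation assay. Doses were 10, 100, 500 or 1000 mol ratio relative to TPA. Viability was scored by Trypan blue staining and given as percent of Raji cells viable.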

Assay [8] concerns Raji. Briefly: Cell viability in Raji cells at 1000 mol ratio/TPA by tryptan blue staining relative to control. The class given is functional, Homo sapiens. In outline:
as §4

Assay [9] has as its system Human gammaherpesvirus 4. The experiment in a line: Inhibition of TPA-induced EBV-EA activation in Raji cells at 1000 mol ratio/TPA relative to control. The class given is functional. The method in brief: as §3
The test system of assay [10] is Raji. Briefly: Cell viability in Raji cells at 100 mol ratio/TPA by tryptan blue staining relative to control. In kind it is functional, Homo sapiens. The method in brief:
as §4

For assay [11], the system named is Human gammaherpesvirus 4. Briefly: Inhibition of TPA-induced EBV-EA activation in Raji cells at 10 mol ratio/TPA relative to control. The class given is functional. The method in brief: as §3
Assay [12] has as its system Human gammaherpesvirus 4. Briefly: Inhibition of TPA-induced EBV-EA activation in Raji cells at 500 mol ratio/TPA relative to control. In kind it is functional. The method in brief: as §3
Assay [13] has as its system Raji. Briefly: Cell viability in Raji cells at 500 mol ratio/TPA by tryptan blue staining relative to control. The class given is functional, Homo sapiens. In outline: as §4

The text below walks through data of ChEMBL document CHEMBL1138254, “Stereoselective synthesis and cytotoxicity of a cancer chemopreventive naphthoquinone from Tabebuia avellanedae” (Bioorg Med Chem Lett, 2007).

On to `CO[C@@]12[C@H](COC(N)=O)C3=C(C(=O)C(C)=C(N)C3=O)N1C[C@@H]1N[C@@H]12` [MITOMYCIN], for which the EC50 in assay [1] was determined as 1.46 µM; in [2], 2.1 µM; in the assay on PC-3, 0.14 µM; in assay [3], 1.46 µM; in the assay with MCF7, 0.96 µM; in the assay with A549 it was 0.43 µM. Further, the EC50 in assay [4] came out at 0.93 µM.

`COc1cc(/C=C/C(=O)CC(=O)/C=C/c2ccc(O)c(OC)c2)ccc1O` [CURCUMIN] yielded an IC50 in the assay with Human gammaherpesvirus 4 [5] of 345 µM.

On to `CC(O)c1cc2c(o1)C(=O)c1cccc(O)c1C2=O` (centres undefined), for which the EC50 amounted to 89.3 µM in [1]; 89.3 µM in assay [2]; 0.56 µM in the assay with PC-3; 158 µM in [3]; 8.5 µM in the assay with MCF7; 3.24 µM in the assay with A549. Moreover, the EC50 in assay [4] is 45.4 µM. Besides, the “EBV-EA positive cells %” value with Human gammaherpesvirus 4 [6] is on record as 20.7%; with Human gammaherpesvirus 4 [9], 0%; with Human gammaherpesvirus 4 [11] it was 52.9%; in the assay with Human gammaherpesvirus 4 [12] it was 6.2%. Also, the Activity in the assay on Raji [7] is given as above 80%; in the assay on Raji [8] it was 60%; with Raji [10], above 80%; in the assay with Raji [13], 70%. 34.9 µM corresponded to half-maximal inhibition in the assay on Human gammaherpesvirus 4 [5] (IC50).

With `CC(C)=CCC1=C(O)C(=O)c2ccccc2C1=O` [LAPACHOL], the “EBV-EA positive cells %” value in the assay on Human gammaherpesvirus 4 [6] was determined as 65.2%; with Human gammaherpesvirus 4 [9] it was 8.9%; in the assay with Human gammaherpesvirus 4 [11], 86.6%; with Human gammaherpesvirus 4 [12] it was 32.8%. Further, the Activity is given as above 80% in the assay on Raji [7], 50% in the assay on Raji [8], above 80% with Raji [10] and 60% with Raji [13]. This compound also registered an IC50 in the assay with Human gammaherpesvirus 4 [5] of 311 µM.

As to `C[C@@H](O)c1cc2c(o1)C(=O)c1cccc(O)c1C2=O`, the EC50 in assay [1] is 29.8 µM; in assay [2], 65.9 µM; in the assay with PC-3, 0.93 µM; in assay [3], 39.7 µM; in the assay with MCF7, 9.3 µM; with A549, 3 µM. Further, the EC50 in assay [4] turned out to be 39.7 µM. Further, the “EBV-EA positive cells %” value in the assay on Human gammaherpesvirus 4 [6] was found to be 24.7%; in the assay with Human gammaherpesvirus 4 [9] it was 0%; in the assay on Human gammaherpesvirus 4 [11], 59.4%; in the assay on Human gammaherpesvirus 4 [12] it was 9.7%. Moreover, the Activity in the assay with Raji [7] was above 80%; with Raji [8] it was 70%; with Raji [10], above 80%; with Raji [13] it was above 80%. The compound also showed an IC50 with Human gammaherpesvirus 4 [5] of 38.9 µM.

For `C[C@H](O)c1cc2c(o1)C(=O)c1cccc(O)c1C2=O`, the EC50 in assay [1] was found to be 11.1 µM; in assay [2], 29.7 µM; in the assay on PC-3, 0.14 µM; in assay [3], 54.5 µM; in the assay on MCF7, 3.5 µM; with A549, 0.96 µM. For the same compound, the EC50 in [4] was 11.1 µM. In addition, the “EBV-EA positive cells %” value stood at 16.9% with Human gammaherpesvirus 4 [6], 0% in the assay on Human gammaherpesvirus 4 [9], 50% in the assay with Human gammaherpesvirus 4 [11] and 4.4% in the assay on Human gammaherpesvirus 4 [12]. The Activity is given as above 80% in the assay with Raji [7], 60% in the assay on Raji [8], above 80% in the assay on Raji [10] and 60% in the assay with Raji [13]. For the same compound, in the assay with Human gammaherpesvirus 4 [5], inhibition was half-maximal at 33.2 µM (IC50).

With `CC1(C)CCC2=C(O1)c1ccccc1C(=O)C2=O` [LAPACHONE], the “EBV-EA positive cells %” value is given as 50.4% in the assay with Human gammaherpesvirus 4 [6], 4.7% with Human gammaherpesvirus 4 [9], 73.1% with Human gammaherpesvirus 4 [11] and 21.7% in the assay with Human gammaherpesvirus 4 [12]. In addition, the Activity in the assay on Raji [7] was above 80%; in the assay with Raji [8], 50%; in the assay on Raji [10], above 80%; in the assay with Raji [13], above 80%. The IC50 with Human gammaherpesvirus 4 [5] is 210 µM.
